These results are taken from ChEMBL document CHEMBL1148651, “Potent antitumor 9-anilinoacridines and acridines bearing an alkylating N-mustard residue on the acridine chromophore: synthesis and biological activity” (J Med Chem, 2006).

The test system of assay [1] is CCRF-CEM. In words: Antiproliferative activity against human CCRF-CEM cell line. The format is functional, cell-based.
Assay [2] deals with HCT-116. In words: Antiproliferative activity against human HCT116 cell line. The format is functional, cell-based. In a few lines:
(§1)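 Growth inhibition after 72 h continuous exposure. Solid tumour lines were read by sulforhodamine B. Six or seven concentrations per compound were tested in duplicate. IC50 came from median-effect (mass-action law) dose-effect analysis.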

Assay [3] concerns MX1. In words: Antiproliferative activity against human MX1 cell line. Type of assay: functional, cell-based. The procedure, abridged:
as §1

The test system of assay [4] is CCRF-CEM. Kind of assay: Antiproliferative activity against human vinblastine resistant CCRF-CEM cell line. Type of assay: functional, cell-based. The procedure, abridged: (§2)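 Leukemic CCRF-CEM parent and resistant sublines were exposed for 72 h, then given phenazine methosulfate-XTT at 37 °C for 6 h. Absorbance was read at 450 and 630 nm. Six or seven concentrations were tested in duplicate, and IC50 came from median-effect plot analysis. Resistance fold is relative to the parent CCRF-CEM IC50.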

Assay [5] deals with A549. Kind of assay: Antiproliferative activity against human A549 cell line. The format is functional, cell-based. The procedure, abridged: as §1
Assay [6] relates to CCRF-CEM. Kind of assay: Antiproliferative activity against human taxol resistant CCRF-CEM cell line. The format is functional, cell-based. The procedure, abridged: as §2
Assay [7] has as its system MX1. In words: Antitumor activity against human MX1 cell line xenografted in nude mouse at 1.5 mg/kg, iv after 14 days. Type of assay: functional. In a few lines: (§3)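 Nude mice were implanted subcutaneously with MX-1 tumour tissue (50 µg) on day 0. Doses were given iv via the tail vein every 2 or 3 days (Q2D or Q3D schedules) in 20 µL DMSO plus 180 µL saline. Tumour volume was measured by caliper (length × width × height). Result is T/C (%) on the stated day.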

In assay [8] the test system is Mus musculus. Kind of assay: Toxicity against nude mouse xenografted with human MX1 cell line assessed as weight loss at 1.5 mg/kg, iv after 14 days. The format is functional. In a few lines:
(§4)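 MX-1 xenograft nude mice were implanted with 50 µg tissue subcutaneously on day 0. They were treated iv by tail vein every 2 or 3 days in 20 µL DMSO plus 180 µL saline. Toxicity is the maximum body weight loss (%) relative to initial pretreatment body weight, on the day indicated.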

Assay [9] relates to Mus musculus. Kind of assay: Toxicity against nude mouse xenografted with human MX1 cell line assessed as weight loss at 4 mg/kg, iv after 17 days. Type of assay: functional. In a few lines: as §4
In assay [10] the test system is MX1. Kind of assay: Antitumor activity against human MX1 cell line xenografted in nude mouse at 4 mg/kg, iv after 19 days. Type of assay: functional. The procedure, abridged:
as §3

The test system of assay [11] is Mus musculus. Kind of assay: Toxicity against nude mouse xenografted with human MX1 cell line assessed as weight loss at 2 mg/kg, iv after 14 days. Type of assay: functional. In a few lines:
as §4

Assay [12] deals with MX1. Kind of assay: Antitumor activity against human MX1 cell line xenografted in nude mouse at 2 mg/kg, iv after 14 days. Type of assay: functional. In a few lines:
as §3

Assay [13] has as its system Mus musculus. In words: Toxicity against nude mouse xenografted with human MX1 cell line assessed as weight loss at 10 mg/kg, iv after 19 days. Type of assay: functional.
Assay [14] has as its system Mus musculus. In words: Toxicity against nude mouse xenografted with human MX1 cell line assessed as weight loss at 10 mg/kg, iv after 13 days. Type of assay: functional. The procedure, abridged:
as §4

The test system of assay [15] is Mus musculus. In words: Toxicity against nude mouse xenografted with human MX1 cell line assessed as weight loss at 10 mg/kg, iv after 17 days. Type of assay: functional.
Assay [16] concerns MX1. In words: Antitumor activity against human MX1 cell line xenografted in nude mouse at 10 mg/kg, iv after 15 days. The format is functional. In a few lines:
as §3

For assay [17], the system named is Mus musculus. In words: Toxicity against nude mouse xenografted with human MX1 cell line assessed as weight loss at 2 mg/kg, iv after 12 days. The format is functional. The procedure, abridged: as §4

The structures appear in SMILES notation.

`Nc1cc(CO)cc(Nc2c3ccccc3nc3c(OCCN(CCCl)CCCl)cccc23)c1`: the half-inhibitory concentration (IC50) in assay [1] came out at 6.7 nM; in assay [2], 7.7 nM; in assay [3] it was 6.6 nM; in [4], 126 nM; in assay [5] it was 32.4 nM; in [6] it was 63.3 nM.

For the compound `CCOC(=O)Nc1cc(CO)cc(Nc2c3ccccc3nc3c(OCCN(CCCl)CCCl)cccc23)c1`, the IC50 in [1] worked out at 25.7 nM; in assay [2], 59.5 nM; in assay [3], 55.5 nM; in assay [4], 231 nM; in assay [5], 94 nM; in assay [6], 126 nM.

In the case of `ClCCN(CCCl)CCCCOc1cccc2cc3ccccc3nc12`, the half-inhibitory concentration (IC50) in assay [1] amounted to 51.2 nM; in assay [2] it was 118 nM; in assay [3] it was 82 nM; in assay [4], 308 nM; in assay [5], 226 nM; in [6], 393 nM.

On to `Nc1cc(CO)cc(Nc2c3ccccc3nc3c(OCCCCN(CCCl)CCCl)cccc23)c1`, for which the IC50 in assay [1] was 4.2 nM; in assay [2], 9.5 nM; in assay [3] it was 2.4 nM; in assay [4] it was 111 nM; in assay [5] it was 5.3 nM; in assay [6], 40.5 nM.

With `COc1ccc(Nc2c3ccccc3nc3c(OCCCCN(CCCl)CCCl)cccc23)cc1N`, the 50% inhibitory concentration (IC50) in [1] was 5.9 nM; in assay [2], 8.3 nM; in [3], 5.6 nM; in [4] it was 86.5 nM; in assay [5], 19 nM; in assay [6], 89.9 nM.

Take `COc1ccc(Nc2c3ccccc3nc3c(OCCN(CCCl)CCCl)cccc23)cc1N`: the half-maximal inhibitory concentration (IC50) in assay [1] amounted to 12.3 nM; in [2], 48.2 nM; in assay [3] it was 24.1 nM; in assay [4] it was 60.1 nM; in assay [5], 118 nM; in assay [6], 57.5 nM.

For the compound `Cc1cc(N)cc(Nc2c3ccccc3nc3c(OCCCCN(CCCl)CCCl)cccc23)c1`, the half-inhibitory concentration (IC50) in assay [1] amounted to 3.7 nM; in assay [2], 9.1 nM; in [3], 10 nM; in [4], 54.5 nM; in assay [5], 8.9 nM; in [6] it was 61.1 nM. Further, the values for the Activity in assay [7] and in assay [8] were 6% and 8%, respectively.

With `Cc1cc(N)cc(Nc2c3ccccc3nc3c(OCCN(CCCl)CCCl)cccc23)c1`, the half-inhibitory concentration (IC50) in assay [1] was 4.1 nM; in assay [2], 23.2 nM; in assay [3], 21.9 nM; in [4], 18.8 nM; in assay [5], 44.9 nM; in assay [6] it was 21.7 nM. Further, the results for the Activity in assay [9] and in [10] were 15% and 79%, respectively.

In the case of `OCc1cc(O)cc(Nc2c3ccccc3nc3c(OCCCCN(CCCl)CCCl)cccc23)c1`, the IC50 in assay [1] amounted to 5.9 nM; in [2] it was 9.1 nM; in assay [3] it was 7.2 nM; in assay [4], 338 nM; in assay [5], 25.1 nM; in assay [6], 117 nM.

In the case of `Nc1cc(CO)cc(Nc2c3ccccc3nc3ccccc23)c1`, the IC50 in assay [5] is 47 nM.

In the case of `ClCCN(CCCl)CCCOc1cccc2cc3ccccc3nc12`, the concentration for half-maximal inhibition (IC50) in assay [1] amounted to 35.3 nM; in assay [2], 135 nM; in assay [3], 82.7 nM; in assay [4], 253 nM; in assay [5], 166 nM; in assay [6] it was 150 nM.

`Cc1ccc(N)cc1Nc1c2ccccc2nc2c(OCCN(CCCl)CCCl)cccc12`: the IC50 in assay [1] was 8 nM; in assay [2], 9 nM; in assay [3], 7.1 nM; in [4], 31.2 nM; in assay [5], 31.6 nM; in assay [6], 46.5 nM.

As to `OCc1cc(O)cc(Nc2c3ccccc3nc3c(OCCN(CCCl)CCCl)cccc23)c1`, the 50% inhibitory concentration (IC50) in [1] was determined as 6.9 nM; in assay [2], 125 nM; in assay [3], 58 nM; in assay [4], 152 nM; in [5] it was 108 nM; in assay [6], 139 nM.

Consider `ClCCN(CCCl)CCOc1cccc2cc3ccccc3nc12`, for which the 50% inhibitory concentration (IC50) came out at 37.6 nM in [1]; 94.9 nM in [2]; 70.8 nM in assay [3]; 163 nM in assay [4]; 137 nM in assay [5]; 117 nM in assay [6].

For the compound `COc1cc(N)cc(Nc2c3ccccc3nc3c(OCCCCN(CCCl)CCCl)cccc23)c1`, the IC50 worked out at 4.2 nM in [1]; 13.8 nM in assay [2]; 5.6 nM in [3]; 51.3 nM in assay [4]; 19 nM in assay [5]; 43.9 nM in assay [6]. Besides, the Activity was found to be 8% in [11] and 77% in assay [12].

As for `COc1cc(N)cc(Nc2c3ccccc3nc3c(OCCN(CCCl)CCCl)cccc23)c1`, the IC50 in assay [1] came to 11.9 nM; in assay [2] it was 53.8 nM; in [3] it was 28.1 nM; in assay [4], 46.9 nM; in assay [5], 90.2 nM; in [6], 49.8 nM. Also, the Activity in assay [13] is recorded as 10%; in assay [14], 15%; in assay [15] it was 10%; in assay [16], 96%.

`Cc1ccc(N)cc1Nc1c2ccccc2nc2c(OCCCCN(CCCl)CCCl)cccc12`: the IC50 was determined as 4.3 nM in assay [1]; 13.6 nM in assay [2]; 9.2 nM in assay [3]; 42.3 nM in assay [4]; 15.4 nM in [5]; 57.8 nM in assay [6]. Also, the Activity in assay [12] is reported as 20%; in [17] it was 21%.

On to `CC(=O)O[C@H]1C(=O)[C@@]2(C)[C@H]([C@H](OC(=O)c3ccccc3)[C@]3(O)C[C@H](OC(=O)[C@H](O)[C@@H](NC(=O)c4ccccc4)c4ccccc4)C(C)=C1C3(C)C)[C@]1(OC(C)=O)CO[C@@H]1C[C@@H]2O` [PACLITAXEL], for which the IC50 in assay [1] was 1.1 nM; in [3], 22.5 nM; in assay [4] it was 1730 nM; in assay [5], 2.1 nM; in assay [6] it was 484 nM.

Consider `CC[C@]1(O)C[C@@H]2CN(CCc3c([nH]c4ccccc34)[C@@](C(=O)OC)(c3cc4c(cc3OC)N(C)[C@H]3[C@@](O)(C(=O)OC)[C@H](OC(C)=O)[C@]5(CC)C=CCN6CC[C@]43[C@@H]65)C2)C1` [VINBLASTINE], for which the concentration for half-maximal inhibition (IC50) stood at 0.4 nM in assay [1]; 0.7 nM in assay [2]; 2 nM in [3]; 207 nM in assay [4]; 1.1 nM in [5]; 28.7 nM in [6].
